Assays:
[1] = The 50% cytotoxic concentration was calculated as the concentration of the drug that decreased the percentage of formazan produced in drug-treated,uninfected cells to 50% of that produced in drug free uninfected cells on serotype 14.; format: functional
[2] = target: Cathepsin B (Homo sapiens) (UniProt P07858); test: Inhibition of cathepsin B by the compound was measured as % activity of thrombin remaining after 10-15 min at 10 uM
Method in brief: (§1)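 Purified proteases: human liver cathepsin B, porcine erythrocyte calpain I, human neutrophil elastase, bovine chymotrypsin, human thrombin and bovine trypsin. Each enzyme was incubated with inhibitor for 10-15 min, at 10 µM or at 2 µM where specified. Residual enzyme activity is reported as % remaining.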

[3] = target: T1, Neutrophil elastase (Homo sapiens) (UniProt P08246); test: % activity against elastase remaining after 10-15 min at 10 uM; method in brief: as §1
T1 sequence (whole entry): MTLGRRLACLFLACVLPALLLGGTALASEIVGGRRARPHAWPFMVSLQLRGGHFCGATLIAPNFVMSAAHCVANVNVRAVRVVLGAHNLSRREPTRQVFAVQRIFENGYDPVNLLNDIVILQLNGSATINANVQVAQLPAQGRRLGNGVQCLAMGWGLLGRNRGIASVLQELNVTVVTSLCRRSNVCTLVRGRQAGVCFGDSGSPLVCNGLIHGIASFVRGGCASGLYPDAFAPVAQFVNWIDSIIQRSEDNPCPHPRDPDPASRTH

[4] = target: T2, Calpain-1 catalytic subunit (Homo sapiens) (UniProt P07384); test: % activity against calpain 1 remaining after 10-15 min at 10 uM; conditions: Sus scrofa; method in brief: as §1
T2 sequence (whole entry): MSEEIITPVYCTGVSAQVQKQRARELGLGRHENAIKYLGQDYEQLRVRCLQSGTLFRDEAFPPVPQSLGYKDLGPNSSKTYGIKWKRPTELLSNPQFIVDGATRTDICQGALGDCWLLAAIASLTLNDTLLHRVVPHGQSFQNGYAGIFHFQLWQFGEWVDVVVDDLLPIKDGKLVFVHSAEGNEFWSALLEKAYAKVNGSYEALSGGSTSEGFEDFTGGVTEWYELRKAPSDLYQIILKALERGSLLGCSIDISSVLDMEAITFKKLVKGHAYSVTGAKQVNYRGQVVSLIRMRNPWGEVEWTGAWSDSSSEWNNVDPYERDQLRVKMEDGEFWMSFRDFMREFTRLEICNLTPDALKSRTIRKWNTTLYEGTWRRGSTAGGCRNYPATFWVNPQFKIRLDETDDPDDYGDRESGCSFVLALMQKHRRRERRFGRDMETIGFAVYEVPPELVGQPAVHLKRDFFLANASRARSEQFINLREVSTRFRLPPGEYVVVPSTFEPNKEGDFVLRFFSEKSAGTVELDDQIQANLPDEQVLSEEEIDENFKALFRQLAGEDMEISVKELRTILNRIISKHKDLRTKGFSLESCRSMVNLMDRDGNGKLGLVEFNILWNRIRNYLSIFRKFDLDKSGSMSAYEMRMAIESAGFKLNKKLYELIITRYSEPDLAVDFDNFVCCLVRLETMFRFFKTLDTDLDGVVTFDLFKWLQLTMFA

[5] = target: Chymotrypsinogen A (Bos taurus) (UniProt P00766); test: Inhibition of Chymotrypsinogen by the compound was measured as % activity of thrombin remaining after 10-15 min at 10 uM; method in brief: as §1
[6] = target: T3, Human rhinovirus A protease (Human rhinovirus sp.) (UniProt Q4U254); test: Irreversible inhibition of human rhinovirus 3C protease
T3 sequence (whole entry): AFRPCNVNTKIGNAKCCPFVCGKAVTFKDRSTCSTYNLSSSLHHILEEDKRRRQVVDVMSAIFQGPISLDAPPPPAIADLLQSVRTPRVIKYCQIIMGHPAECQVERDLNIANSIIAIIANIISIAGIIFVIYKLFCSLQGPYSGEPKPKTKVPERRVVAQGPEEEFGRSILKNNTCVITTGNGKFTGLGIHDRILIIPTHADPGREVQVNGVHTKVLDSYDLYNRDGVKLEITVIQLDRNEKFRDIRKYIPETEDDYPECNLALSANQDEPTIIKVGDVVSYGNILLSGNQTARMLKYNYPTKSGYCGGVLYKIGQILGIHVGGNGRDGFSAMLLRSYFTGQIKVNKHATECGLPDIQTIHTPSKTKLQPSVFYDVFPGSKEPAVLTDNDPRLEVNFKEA

[7] = target: T4, Serine protease 1 (Bos taurus) (UniProt P00760); test: Inhibition of trypsin by the compound was measured as % activity of thrombin remaining after 10-15 min at 10 uM; method in brief: as §1
T4 sequence (whole entry): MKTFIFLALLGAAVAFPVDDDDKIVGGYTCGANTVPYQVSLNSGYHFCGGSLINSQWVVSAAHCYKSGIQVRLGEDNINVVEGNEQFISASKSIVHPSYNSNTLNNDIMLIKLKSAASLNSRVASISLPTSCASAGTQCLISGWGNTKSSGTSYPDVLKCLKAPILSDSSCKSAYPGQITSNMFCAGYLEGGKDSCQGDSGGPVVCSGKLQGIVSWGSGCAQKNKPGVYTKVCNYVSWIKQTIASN

[8] = target: Prothrombin (Homo sapiens) (UniProt P00734); test: Inhibition of thrombin by the compound was measured as % activity of thrombin remaining after 10-15 min at 10 uM; method in brief: as §1
[9] = target: T3, Human rhinovirus A protease (Human rhinovirus sp.); test: The kobs/[I] value for the irreversible inhibitors was obtained by reaction initiated by addition of 50 nM 3CP,containing 1 uM substrate and varying inhibitor concentrations on serotype 2.
[10] = target: T3, Human rhinovirus A protease (Human rhinovirus sp.); test: The EC90 was calculated as the concentration of drug that increased the percentage of formazan production in drug treated, virus infected cells to 50% of that produced by drug free uninfected cells on human rhinovirus 2.; format: functional
[11] = target: T3, Human rhinovirus A protease (Human rhinovirus sp.); test: The EC90 was calculated as the concentration of drug that increased the percentage of formazan production in drug treated, virus infected cells to 50% of that produced by drug free uninfected cells on human rhinovirus 1A.; format: functional
[12] = target: T3, Human rhinovirus A protease (Human rhinovirus sp.); test: The EC90 was calculated as the concentration of drug that increased the percentage of formazan production in drug treated, virus infected cells to 50% of that produced by drug free uninfected cells on human rhinovirus-10.; format: functional
[13] = target: T3, Human rhinovirus A protease (Human rhinovirus sp.); test: The EC90 was calculated as the concentration of drug that increased the percentage of formazan production in drug treated, virus infected cells to 50% of that produced by drug free uninfected cells on human rhinovirus-14.; format: functional
[14] = Increased percentage of formazan production in drug treated virus infected cells to equal 50% control drug free uninfected cells on serotype 14
[15] = target: T1, Neutrophil elastase (Homo sapiens); test: % activity against elastase remaining after 10-15 min at 2 uM; method in brief: as §1
[16] = target: Cathepsin B (Homo sapiens) (UniProt P07858); test: Inhibition of cathepsin B by the compound was measured as % activity of thrombin remaining after 10-15 min at 2 uM; method in brief: as §1
[17] = target: T2, Calpain-1 catalytic subunit (Homo sapiens); test: % activity against calpain 1 remaining after 10-15 min at 2 uM; conditions: Sus scrofa; method in brief: as §1
[18] = target: Chymotrypsinogen A (Bos taurus) (UniProt P00766); test: Inhibition of Chymotrypsinogen by the compound was measured as % activity of thrombin remaining after 10-15 min at 2 uM; method in brief: as §1
[19] = target: Prothrombin (Homo sapiens) (UniProt P00734); test: Inhibition of thrombin by the compound was measured as % activity of thrombin remaining after 10-15 min at 2 uM; method in brief: as §1
[20] = target: T4, Serine protease 1 (Bos taurus); test: Inhibition of trypsin by the compound was measured as % activity of thrombin remaining after 10-15 min at 2 uM; method in brief: as §1
[21] = half life towards biological agent (dithiothreitol 5 mM); format: ADME; conditions: dithiothreitol solution
[22] = half life towards biological agent (human plasma); format: ADME, organism-based
Method in brief: (§2)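 Human plasma (CPDA) or heparinized animal plasma, with rat plasma diluted 1:1 in 100 mM phosphate pH 7.4, and buffer controls, n = 3. Compound was added to 25 µM final at 37 °C and sampled periodically over 1 h. Samples were quenched in CH3CN, centrifuged, dried, reconstituted and analysed by reverse-phase HPLC. 1-Naphthyl butyrate was the esterase control.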

[23] = half life towards biological agent (dog plasma); format: ADME, organism-based, Canis lupus familiaris; method in brief: as §2
[24] = half life towards biological agent (rat plasma); format: ADME, cell-free; method in brief: as §2
peptidase = test: half life towards biological agent (peptidase); format: ADME
Method in brief: (§3)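 Compound at 25 µM in 100 mM potassium phosphate pH 7.4 was preincubated 5 min at 37 °C. Reaction was started with chymotrypsin (5 units/mL) or porcine intestinal peptidase (0.1 units/mL). Aliquots taken at 0 and 60 min were quenched in CH3CN and centrifuged. Parent was quantified by reverse-phase C8 HPLC with UV at 220 nm. 1-Naphthyl butyrate hydrolysis was the peptidase esterase control.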

chymotrypsin = test: half life towards biological agent (chymotrypsin); format: ADME; method in brief: as §3

SMILES: CCOC(=O)/C=C/[C@H](C[C@@H]1CCNC1=O)NC(=O)[C@H](Cc1ccc(F)cc1)NC(=O)[C@@H](NC(=O)c1cc(C)on1)C(C)(C)C
- CC50 [1]: > 100000 nM
- Activity [2]: 81%
- Activity [3]: 96%
- Activity [4]: 100%
- Activity [5]: 97%
- K obs / 1 [6]: 980000 M⁻¹ s⁻¹
- Activity [7]: 95%
- Activity [8]: 101%

SMILES: CCOC(=O)/C=C/[C@H](C[C@@H]1CCNC1=O)NC(=O)[C@H](Cc1ccccc1)NC(=O)[C@@H](NC(=O)OCc1ccccc1)C(C)C
- CC50 [1]: > 100000 nM
- K obs / 1 [6]: 500000 M⁻¹ s⁻¹

SMILES: CCOC(=O)/C=C/[C@H](C[C@@H]1CCNC1=O)NC(=O)[C@H](Cc1ccccc1)NC(=O)[C@H](CC(C)C)NC(=O)OCc1ccccc1
- CC50 [1]: > 100000 nM
- K obs / 1 [9]: 31000 M⁻¹ s⁻¹
- K obs / 1 [6]: 257000 M⁻¹ s⁻¹

SMILES: CCOC(=O)/C=C/[C@H](C[C@@H]1CCCNC1=O)NC(=O)[C@H](Cc1ccccc1)NC(=O)[C@H](CC(C)C)NC(=O)OCc1ccccc1
- CC50 [1]: > 100000 nM
- K obs / 1 [6]: 239000 M⁻¹ s⁻¹

SMILES: CCOC(=O)/C=C/[C@H](C[C@H]1CCNC1=O)NC(=O)[C@H](Cc1ccccc1)NC(=O)[C@H](CC(C)C)NC(=O)OCc1ccccc1
- CC50 [1]: > 100000 nM
- K obs / 1 [6]: 18000 M⁻¹ s⁻¹

SMILES: CCOC(=O)/C=C/[C@H](C[C@@H]1CCCNC1=O)NC(=O)[C@H](Cc1ccc(F)cc1)NC(=O)[C@@H](NC(=O)c1cc(C)on1)C(C)C
- CC50 [1]: > 100000 nM
- K obs / 1 [6]: 900000 M⁻¹ s⁻¹

SMILES: CCOC(=O)/C=C/[C@H](CN1CCNC1=O)NC(=O)[C@H](Cc1ccccc1)NC(=O)[C@H](CC(C)C)NC(=O)OCc1ccccc1
- CC50 [1]: > 100000 nM
- K obs / 1 [6]: 10900 M⁻¹ s⁻¹

SMILES: CCOC(=O)/C=C/[C@H](CCC(N)=O)NC(=O)[C@@H](CC(=O)[C@@H](NC(=O)c1cc(C)on1)C(C)C)Cc1ccc(F)cc1
- EC90 [10]: 280 nM
- EC90 [11]: 630 nM

SMILES: CCOC(=O)/C=C/[C@H](C[C@@H]1CCNC1=O)NC(=O)[C@H](Cc1ccc(F)cc1)NC(=O)[C@@H](NC(=O)c1cc(C)on1)C(C)C
- CC50 [1]: > 100000 nM
- EC90 [10]: 50 nM
- Activity [2]: 96%
- Activity [3]: 100%
- Activity [4]: 100%
- Activity [5]: 101%
- EC90 [12]: 140 nM
- EC90 [13]: 40 nM
- K obs / 1 [6]: 1.5e+06 M⁻¹ s⁻¹
- Activity [7]: 100%
- Activity [8]: 103%
- EC90 [11]: 140 nM

SMILES: CCOC(=O)/C=C/[C@H](CCC(N)=O)NC(=O)[C@H](Cc1ccccc1)NC(=O)[C@H](CC(C)C)NC(=O)OCc1ccccc1
- EC50 [14]: 540 nM
- Activity [15]: 92%
- CC50 [1]: > 320000 nM
- Activity [16]: 39%
- Activity [17]: 100%
- Activity [18]: 96%
- Activity [19]: 101%
- Activity [20]: 98%

SMILES: CCOC(=O)/C=C/[C@H](C[C@@H]1CCCNC1=O)NC(=O)[C@@H](CC(=O)[C@@H](NC(=O)c1cc(C)on1)C(C)C)Cc1ccc(F)cc1
- CC50 [1]: > 100000 nM
- K obs / 1 [6]: 500000 M⁻¹ s⁻¹

SMILES: CCOC(=O)/C=C/[C@H](C[C@@H]1CCNC1=O)NC(=O)[C@@H](CC(=O)[C@@H](NC(=O)c1cc(C)on1)C(C)C)Cc1ccc(F)cc1
- CC50 [1]: > 100000 nM
- EC90 [10]: 30 nM
- Activity [2]: 98%
- half-life [21]: > 0.5 h
- Activity [3]: 99%
- Activity [4]: 100%
- half-life [22]: > 1 h
- half-life [23]: > 1 h
- Activity [5]: 100%
- half-life [24]: < 2 min
- EC90 [12]: 100 nM
- half-life (peptidase): > 1 h
- EC90 [13]: 20 nM
- K obs / 1 [6]: 1.09e+06 M⁻¹ s⁻¹
- Activity [7]: 100%
- Activity [8]: 100%
- half-life (chymotrypsin): > 1 h
- EC90 [11]: 41 nM

SMILES: CCOC(=O)/C=C/[C@H](CCC(=O)N(C)C)NC(=O)[C@H](Cc1ccccc1)NC(=O)[C@H](CC(C)C)NC(=O)OCc1ccccc1
- CC50 [1]: > 100000 nM

SMILES: CCOC(=O)/C=C/[C@H](CCC(=O)NC)NC(=O)[C@H](Cc1ccccc1)NC(=O)[C@H](CC(C)C)NC(=O)OCc1ccccc1
- CC50 [1]: > 100000 nM
